In ChEMBL document CHEMBL4673243, “Discovery of 9-Cyclopropylethynyl-2-((S)-1-[1,4]dioxan-2-ylmethoxy)-6,7-dihydropyrimido[6,1-a]isoquinolin-4-one (GLPG1205), a Unique GPR84 Negative Allosteric Modulator Undergoing Evaluation in a Phase II Clinical Trial” (J Med Chem, 2020):
Converted amounts (≈) assume the structure as drawn. Each block holds one molecule with its values, some of them ahead of it.

Experiments:
CYP3A4 [1] = biological target: T1, CYP3A4 (Homo sapiens, UniProt P08684); assay: Inhibition of CYP3A4 in human liver microsomes at 10 uM using testosterone as probe substrate and in presence of co-factor measured after 20 mins by LC-MS/MS analysis relative to control; assay type: ADME
CYP1A2 = biological target: T2, CYP1A2 (Homo sapiens, UniProt P05177); assay: Inhibition of CYP1A2 in human liver microsomes at 10 uM using probe substrate and in presence of co-factor measured after 20 mins by LC-MS/MS analysis relative to control; assay type: ADME
T2 sequence (P05177 whole entry): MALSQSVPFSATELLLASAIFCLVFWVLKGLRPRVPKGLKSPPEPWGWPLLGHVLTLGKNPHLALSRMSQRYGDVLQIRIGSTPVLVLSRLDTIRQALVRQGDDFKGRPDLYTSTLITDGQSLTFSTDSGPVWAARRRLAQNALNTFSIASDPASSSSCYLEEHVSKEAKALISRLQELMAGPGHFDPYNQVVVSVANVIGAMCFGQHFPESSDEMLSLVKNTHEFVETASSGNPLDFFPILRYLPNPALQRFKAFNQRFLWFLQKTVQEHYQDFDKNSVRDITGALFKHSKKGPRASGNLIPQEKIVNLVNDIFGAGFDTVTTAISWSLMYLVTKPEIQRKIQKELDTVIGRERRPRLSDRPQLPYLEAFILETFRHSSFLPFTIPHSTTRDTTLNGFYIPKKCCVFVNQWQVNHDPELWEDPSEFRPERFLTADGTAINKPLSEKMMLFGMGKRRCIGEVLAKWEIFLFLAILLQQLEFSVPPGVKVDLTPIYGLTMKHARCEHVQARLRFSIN

CYP3A4 [2] = biological target: T1, CYP3A4; assay: Inhibition of CYP3A4 in human liver microsomes at 10 uM using midazolam as probe substrate and in presence of co-factor measured after 20 mins by LC-MS/MS analysis relative to control; assay type: ADME
CYP2C9 = CYP2C9 (Homo sapiens, UniProt P11712); assay: Inhibition of CYP2C9 in human liver microsomes at 10 uM using probe substrate and in presence of co-factor measured after 20 mins by LC-MS/MS analysis relative to control; assay type: ADME
[3] = biological target: 3',5'-cyclic-AMP phosphodiesterase 4A (Homo sapiens, UniProt P27815); assay: Inhibition of recombinant human PDE4A overexpressed in HEK293 cells assessed as reduction in cAMP hydrolysis by HTRF based immunoassay; assay type: cell-based; conditions: read-out: IC50
Outline: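 Human PDE4A from lysate of HEK293 cells overexpressing the enzyme hydrolyses cAMP; remaining cAMP measured by HTRF competitive immunoassay (d2-labelled cAMP vs cryptate anti-cAMP antibody), signal inversely proportional to cAMP; IC50 determined.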

CYP2C19 = CYP2C19 (Homo sapiens, UniProt P33261); assay: Inhibition of CYP2C19 in human liver microsomes at 10 uM using probe substrate and in presence of co-factor measured after 20 mins by LC-MS/MS analysis relative to control; assay type: ADME
CYP2D6 = CYP2D6 (Homo sapiens, UniProt P10635); assay: Inhibition of CYP2D6 in human liver microsomes at 10 uM using probe substrate and in presence of co-factor measured after 20 mins by LC-MS/MS analysis relative to control; assay type: ADME
[4] = Plasma protein binding in mouse at 5 uM measured after 4 hrs by LC-MS/MS analysis
in vitro [5] = conditions: mouse, liver microsomes
in vitro [6] = conditions: human, cryopreserved hepatocytes
in vitro [7] = conditions: mouse, cryopreserved hepatocytes
in vitro [8] = conditions: human, liver microsomes
in vitro [9] = conditions: rat, liver microsomes
[10] = Plasma protein binding in human at 5 uM measured after 4 hrs by LC-MS/MS analysis
[11] = Plasma protein binding in rat at 5 uM measured after 4 hrs by LC-MS/MS analysis
physchem [12] = conditions: aqueous solution with 2% DMSO, pH 7.4
Cytochrome P450 1A2 = biological target: T3, Cytochrome P450 1A2 (Homo sapiens, UniProt P05177); assay: Inhibition of CYP1A2 in human liver microsomes using probe substrate and in presence of co-factor preincubated for 20 mins followed by substrate addition by LC-MS/MS analysis
T3 sequence (P05177 whole entry): T2 sequence (P05177 whole entry)

in vitro [13] = conditions: rat, cryopreserved hepatocytes
[14] = Thermodynamic solubility of compound at pH 3; conditions: buffer
in vitro [15] = conditions: rat, cryopreserved hepatocytes; remark: listed apart in the source
physchem [16] = conditions: aqueous solution with 2% DMSO, pH 3
[17] = Inhibition of embelin-induced migration of rat neutrophils preincubated for 30 mins followed by embelin addition and measured after 1 hr by celltiter-glo assay; conditions: Neutrophil
in vitro [18] = conditions: human, cryopreserved hepatocytes; remark: listed apart in the source
[19] = Thermodynamic solubility of compound at pH 7.4; conditions: buffer
in vitro [20] = conditions: dog, liver microsomes
in vitro [21] = conditions: dog, cryopreserved hepatocytes
in vitro [22] = conditions: dog, cryopreserved hepatocytes; remark: listed apart in the source
[23] = Plasma protein binding in dog at 5 uM measured after 4 hrs by LC-MS/MS analysis
in vitro [24] = conditions: mouse, cryopreserved hepatocytes; remark: listed apart in the source
Cytochrome P450 3A4 [25] = biological target: T4, Cytochrome P450 3A4 (Homo sapiens, UniProt P08684); assay: Inhibition of human CYP3A4 in human liver microsomes using testosterone as substrate and in presence of co-factor preincubated for 20 mins followed by substrate addition by LC-MS/MS analysis
[26] = biological target: Cytochrome P450 2C9 (Homo sapiens) (UniProt P11712)
Cytochrome P450 2C19 = Cytochrome P450 2C19 (Homo sapiens, UniProt P33261); assay: Inhibition of CYP2C19 in human liver microsomes using probe substrate and in presence of co-factor preincubated for 20 mins followed by substrate addition by LC-MS/MS analysis
Cytochrome P450 3A4 [27] = biological target: T4, Cytochrome P450 3A4; assay: Inhibition of CYP3A4 in human liver microsomes using midazolam as substrate and in presence of co-factor preincubated for 20 mins followed by substrate addition by LC-MS/MS analysis
[28] = biological target: Cytochrome P450 2D6 (Homo sapiens) (UniProt P10635)
[29] = Apparent permeability from apical to basolateral in human Caco2 cells at 10 uM measured after 60 mins by lucifer yellow dye based LC-MS/MS analysis; conditions: Caco-2
Neutrophil = assay: Inhibition of dog neutrophil cell migration; conditions: Canis lupus familiaris
[30] = Inhibition of embelin-induced migration of human neutrophils preincubated for 30 mins followed by embelin addition and measured after 1 hr by ATPlite luminescence assay; conditions: Neutrophil
in vitro [31] = conditions: rhesus monkey, liver microsomes
in vivo = conditions: male, Sprague-Dawley, rat, po, 5 mg/kg

T1 sequence (P08684 whole entry): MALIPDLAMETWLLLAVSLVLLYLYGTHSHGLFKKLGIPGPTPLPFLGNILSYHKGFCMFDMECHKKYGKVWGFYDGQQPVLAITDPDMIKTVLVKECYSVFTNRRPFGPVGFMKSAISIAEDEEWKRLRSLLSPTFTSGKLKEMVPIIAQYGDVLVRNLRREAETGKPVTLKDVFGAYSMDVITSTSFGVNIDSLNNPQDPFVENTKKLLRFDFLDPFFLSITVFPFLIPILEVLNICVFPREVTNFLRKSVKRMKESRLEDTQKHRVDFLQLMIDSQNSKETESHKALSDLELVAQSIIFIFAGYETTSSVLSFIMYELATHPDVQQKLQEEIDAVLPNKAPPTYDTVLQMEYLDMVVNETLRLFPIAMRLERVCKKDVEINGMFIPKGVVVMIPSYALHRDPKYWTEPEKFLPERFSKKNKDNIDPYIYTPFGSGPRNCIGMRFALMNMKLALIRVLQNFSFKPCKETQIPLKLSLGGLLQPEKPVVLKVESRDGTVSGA
T4 sequence (P08684 whole entry): as above
3',5'-cyclic-AMP phosphodiesterase 4A, sequence (P27815 whole entry): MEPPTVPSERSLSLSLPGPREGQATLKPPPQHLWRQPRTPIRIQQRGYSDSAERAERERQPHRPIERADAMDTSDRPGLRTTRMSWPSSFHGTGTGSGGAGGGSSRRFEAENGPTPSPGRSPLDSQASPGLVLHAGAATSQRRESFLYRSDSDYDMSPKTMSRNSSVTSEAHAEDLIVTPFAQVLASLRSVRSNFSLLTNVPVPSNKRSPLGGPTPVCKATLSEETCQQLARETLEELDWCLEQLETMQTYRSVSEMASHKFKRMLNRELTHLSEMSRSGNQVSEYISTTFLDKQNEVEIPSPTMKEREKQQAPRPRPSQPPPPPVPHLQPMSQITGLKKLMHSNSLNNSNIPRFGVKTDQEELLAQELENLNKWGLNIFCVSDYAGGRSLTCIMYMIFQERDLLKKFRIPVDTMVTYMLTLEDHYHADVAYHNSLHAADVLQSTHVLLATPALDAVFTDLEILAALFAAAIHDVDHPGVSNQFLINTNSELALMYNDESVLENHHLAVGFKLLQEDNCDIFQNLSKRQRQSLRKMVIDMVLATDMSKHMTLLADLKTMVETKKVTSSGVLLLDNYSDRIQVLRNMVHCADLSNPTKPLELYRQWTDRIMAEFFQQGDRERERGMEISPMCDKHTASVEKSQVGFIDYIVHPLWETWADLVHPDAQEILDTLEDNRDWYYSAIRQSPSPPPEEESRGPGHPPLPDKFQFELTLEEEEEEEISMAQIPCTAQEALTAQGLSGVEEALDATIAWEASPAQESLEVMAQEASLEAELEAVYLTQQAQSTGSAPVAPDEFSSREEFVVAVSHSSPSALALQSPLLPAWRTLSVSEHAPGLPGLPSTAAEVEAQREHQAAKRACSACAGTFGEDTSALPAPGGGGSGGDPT
Cytochrome P450 2C9 (Homo sapiens), sequence (P11712 whole entry, looked up): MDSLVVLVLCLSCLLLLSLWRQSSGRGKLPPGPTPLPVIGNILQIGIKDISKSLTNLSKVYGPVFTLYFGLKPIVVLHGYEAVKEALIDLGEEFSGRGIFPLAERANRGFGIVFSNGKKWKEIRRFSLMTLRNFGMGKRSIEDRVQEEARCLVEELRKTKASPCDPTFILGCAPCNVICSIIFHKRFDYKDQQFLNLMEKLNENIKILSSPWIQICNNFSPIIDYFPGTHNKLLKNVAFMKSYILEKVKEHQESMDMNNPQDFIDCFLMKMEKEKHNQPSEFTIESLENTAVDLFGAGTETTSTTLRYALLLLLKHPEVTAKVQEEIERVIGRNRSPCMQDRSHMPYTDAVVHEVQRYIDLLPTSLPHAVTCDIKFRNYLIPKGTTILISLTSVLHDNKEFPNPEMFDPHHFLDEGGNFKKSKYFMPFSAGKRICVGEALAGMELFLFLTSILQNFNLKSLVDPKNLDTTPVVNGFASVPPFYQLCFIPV
CYP2C9, sequence (P11712 whole entry): as the sequence (P11712 whole entry, looked up) above
Cytochrome P450 2C19, sequence (P33261 whole entry): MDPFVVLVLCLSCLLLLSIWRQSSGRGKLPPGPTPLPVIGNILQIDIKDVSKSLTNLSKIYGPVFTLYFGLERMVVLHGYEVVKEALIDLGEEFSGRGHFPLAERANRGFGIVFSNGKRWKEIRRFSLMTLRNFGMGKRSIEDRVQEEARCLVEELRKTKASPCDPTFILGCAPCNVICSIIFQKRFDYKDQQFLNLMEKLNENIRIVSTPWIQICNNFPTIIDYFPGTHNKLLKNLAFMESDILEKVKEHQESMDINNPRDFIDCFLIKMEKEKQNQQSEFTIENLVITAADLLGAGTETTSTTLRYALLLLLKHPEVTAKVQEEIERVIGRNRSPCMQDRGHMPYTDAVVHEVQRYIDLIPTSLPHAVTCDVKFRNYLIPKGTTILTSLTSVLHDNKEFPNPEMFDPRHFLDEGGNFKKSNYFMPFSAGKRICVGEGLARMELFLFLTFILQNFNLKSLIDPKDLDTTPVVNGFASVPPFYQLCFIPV
CYP2C19, sequence (P33261 whole entry): as above
CYP2D6, sequence (P10635 whole entry): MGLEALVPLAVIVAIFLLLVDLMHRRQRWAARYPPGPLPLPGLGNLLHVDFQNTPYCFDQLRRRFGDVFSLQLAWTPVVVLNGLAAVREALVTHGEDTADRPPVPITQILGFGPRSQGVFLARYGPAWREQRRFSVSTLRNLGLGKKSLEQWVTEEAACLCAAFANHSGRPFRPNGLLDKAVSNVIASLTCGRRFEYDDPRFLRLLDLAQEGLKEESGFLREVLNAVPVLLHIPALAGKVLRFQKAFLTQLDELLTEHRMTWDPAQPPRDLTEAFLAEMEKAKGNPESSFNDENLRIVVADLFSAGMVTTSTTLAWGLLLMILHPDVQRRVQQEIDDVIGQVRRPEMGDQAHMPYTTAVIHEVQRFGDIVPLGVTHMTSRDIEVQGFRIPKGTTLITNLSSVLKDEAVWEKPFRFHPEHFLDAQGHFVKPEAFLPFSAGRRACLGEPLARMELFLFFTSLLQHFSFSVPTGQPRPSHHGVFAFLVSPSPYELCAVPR
Cytochrome P450 2D6 (Homo sapiens), sequence (P10635 whole entry, looked up): as the sequence (P10635 whole entry) above

inhibition at 20 min, 10 µM (CYP3A4 [1]): < 33%
inhibition at 20 min, 10 µM (CYP1A2): < 33%
inhibition at 20 min, 10 µM (CYP3A4 [2]): < 33%
inhibition at 20 min, 10 µM (CYP2C9): < 33%
IC50 [3]: 0.553 µM
inhibition at 20 min, 10 µM (CYP2C19): < 33%
inhibition at 20 min, 10 µM (CYP2D6): < 33%
SMILES: COc1cc2c(cc1OC)-c1cc(NCc3ccccc3)nc(=O)n1CC2

fraction unbound at 4 h, 5 µM [4]: 0.01
CLint scaled at 0.5 h, 1 µM (in vitro [5]): 31.9 L/h/kg
CLint scaled at 1 µM (in vitro [6]): 5.4 L/h/kg
CLint scaled at 1 µM (in vitro [7]): 22.5 L/h/kg
CLint scaled at 0.5 h, 1 µM (in vitro [8]): 4.6 L/h/kg
CLint scaled at 0.5 h, 1 µM (in vitro [9]): 36.9 L/h/kg
fraction unbound at 4 h, 5 µM [10]: 0.002
fraction unbound at 4 h, 5 µM [11]: 0.004
SMILES: COc1ccc2c(c1)CCn1c-2cc(OCC2COc3ccccc3O2)nc1=O (stereo not given)

CLint scaled at 0.5 h, 1 µM (in vitro [5]): 31 L/h/kg
CLint scaled at 0.5 h, 1 µM (in vitro [8]): 1.5 L/h/kg
SMILES: O=c1nc(OCC2COCCO2)cc2n1CCc1cc(CCc3ccccn3)ccc1-2 (stereo not given)

solubility (physchem [12]): 0.003 mg/mL (≈ 7.64 µM)
SMILES: COc1cc2c(cc1OC)-c1cc(OCCCc3ccccc3)nc(=O)n1CC2

The next lines start with the molecule.

SMILES: COc1ccc2c(c1)CCn1c-2cc(OCC2CCCCO2)nc1=O (stereo not given)
CLint scaled at 0.5 h, 1 µM (in vitro [5]): 27.8 L/h/kg
CLint scaled at 1 µM (in vitro [6]): 1.5 L/h/kg
CLint scaled at 1 µM (in vitro [7]): 34.5 L/h/kg
CLint scaled at 0.5 h, 1 µM (in vitro [8]): 1.3 L/h/kg

SMILES: COc1ccc2c(c1)CCn1c-2cc(OCC2CCCO2)nc1=O (stereo not given)
CLint scaled at 0.5 h, 1 µM (in vitro [5]): 129 L/h/kg
CLint scaled at 1 µM (in vitro [6]): 1.4 L/h/kg
CLint scaled at 1 µM (in vitro [7]): 38.8 L/h/kg
CLint scaled at 0.5 h, 1 µM (in vitro [8]): 2 L/h/kg

SMILES: CN(CC#Cc1ccc2c(c1)CCn1c-2cc(OCC2COCCO2)nc1=O)Cc1ccccc1 (stereo not given)
CLint scaled at 0.5 h, 1 µM (in vitro [5]): 26 L/h/kg
CLint scaled at 0.5 h, 1 µM (in vitro [8]): 5.3 L/h/kg

SMILES: O=c1nc(OC[C@H]2COCCO2)cc2n1CCc1cc(C#CC3CC3)ccc1-2
solubility (physchem [12]): 0.113 mg/mL (≈ 299 µM)
IC50 (Cytochrome P450 1A2): > 100 µM
CLint scaled at 1 µM (in vitro [13]): < 2.12 L/h/kg
solubility thermodynamic [14]: 0.0176 mg/mL (≈ 46.5 µM)
half-life at 1 µM (in vitro [15]): > 3.13 h
solubility (physchem [16]): 0.113 mg/mL (≈ 299 µM)
IC50 [17]: 0.153 µM
half-life at 1 µM (in vitro [18]): > 3.33 h
fraction unbound at 4 h, 5 µM [4]: 0.017
solubility thermodynamic [19]: 0.00949 mg/mL (≈ 25.1 µM)
CLint scaled at 0.5 h, 1 µM (in vitro [5]): 5.9 L/h/kg
CLint scaled at 1 µM (in vitro [6]): < 1.28 L/h/kg
CLint scaled at 0.5 h, 1 µM (in vitro [20]): 3.16 L/h/kg
half-life at 1 µM (in vitro [21]): > 2.52 h
CLint scaled at 1 µM (in vitro [22]): < 1.92 L/h/kg
fraction unbound at 4 h, 5 µM [23]: 0.033
CLint scaled at 1 µM (in vitro [7]): < 4.37 L/h/kg
half-life at 1 µM (in vitro [24]): > 3.33 h
CLint scaled at 0.5 h, 1 µM (in vitro [8]): 0.962 L/h/kg
IC50 (Cytochrome P450 3A4 [25]): > 50 µM
CLint scaled at 0.5 h, 1 µM (in vitro [9]): 4.97 L/h/kg
IC50 [26]: 1.85 µM
IC50 (Cytochrome P450 2C19): 18.2 µM
fraction unbound at 4 h, 5 µM [10]: 0.059
IC50 (Cytochrome P450 3A4 [27]): > 50 µM
IC50 [28]: 31.6 µM
Papp A→B at 1 h, 10 µM [29]: 312 nm/s
IC50 (Neutrophil): 0.111 µM
fraction unbound at 4 h, 5 µM [11]: 0.037
IC50 [30]: 0.051 µM

SMILES: CC(C)CC(O)C#Cc1ccc2c(c1)CCn1c-2cc(OCC2COCCO2)nc1=O (stereo not given)
CLint scaled at 0.5 h, 1 µM (in vitro [5]): 26.2 L/h/kg
CLint scaled at 0.5 h, 1 µM (in vitro [9]): 15.3 L/h/kg

SMILES: COc1ccc2c(c1)CCn1c-2cc(OCC2COCCO2)nc1=O (stereo not given)
fraction unbound at 4 h, 5 µM [4]: 0.389
CLint scaled at 0.5 h, 1 µM (in vitro [5]): 10.4 L/h/kg
CLint scaled at 1 µM (in vitro [6]): < 0.7 L/h/kg
CLint scaled at 1 µM (in vitro [7]): 15.7 L/h/kg
CLint scaled at 0.5 h, 1 µM (in vitro [8]): < 0.9 L/h/kg
CLint scaled at 0.5 h, 1 µM (in vitro [9]): < 1.4 L/h/kg
fraction unbound at 4 h, 5 µM [10]: 0.223
fraction unbound at 4 h, 5 µM [11]: 0.285

SMILES: N#Cc1ccccc1-c1ccc2c(c1)CCn1c-2cc(OCC2COCCO2)nc1=O (stereo not given)
CLint scaled at 0.5 h, 1 µM (in vitro [5]): 9.05 L/h/kg
CLint scaled at 0.5 h, 1 µM (in vitro [20]): 10 L/h/kg
CLint scaled at 0.5 h, 1 µM (in vitro [31]): 11.6 L/h/kg
CLint scaled at 0.5 h, 1 µM (in vitro [8]): 5.2 L/h/kg
CLint scaled at 0.5 h, 1 µM (in vitro [9]): 6.3 L/h/kg
AUC(0-inf) at 24 h (in vivo): 2.65 µg·h/mL

SMILES: CCCCCCOc1cc2n(c(=O)n1)CCc1cc(OC)c(OC)cc1-2
solubility (physchem [12]): 0.003 mg/mL (≈ 8.37 µM)
